Results taken from paper PMC9052940 (RSC Advances, 2020).
Where two headings read alike, the source gives them in different places.

Experiments:
[1] = PIT-slope characterization; type: physicochemical; details: molar fraction; added to 3%C10E4/n-octane/10^−2 M NaClaq
Procedure, shortened: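 Increasing amounts of test surfactant added to a reference system of 3% C10E4/n-octane/aqueous NaCl. The shift in phase inversion temperature was recorded against concentration and against molar fraction, x = moles added/(moles C10E4 + moles added). Pure n-alkyl-β-D-glucosides and maltosides served as linear references. Average error below 10%.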

[2] = cited from earlier work
[3] = calculated from NMR experiments in D2O solutions; cited from earlier work
[4] = 3%C10E4/n-octane/10^−2 M NaClaq; cited from earlier work
[5] = parameter of the normalized HLD; cited from earlier work
[6] = a = turbid solutions close and above CMC

Row | Structure (SMILES) | dPIT/dx [1] | CMC [2, 6] | γCMC [2, 6] | CMC ([2]; ref 34) | also measured
1 | CCCCCCCCCCO[C@@H]1O[C@H](CO)[C@@H](O)[C@H](O)[C@H]1O [β-D-Glucoside C10] | 47.8 °C |  |  |  | CMC ([2]; ref 44): 2.2 mmol/L; γCMC ([2]; ref 44): 27.7 mN m^−1
2 | CCCCCCCCCCCCO[C@H]1O[C@H](CO)[C@@H](O[C@H]2O[C@H](CO)[C@@H](O)[C@H](O)[C@H]2O)[C@H](O)[C@H]1O [α-D-Maltoside C12] |  | 0.12 mmol/L | 35.9 mN m^−1 |  | 
3 | CCCCCCCCCCCCCC(=O)OC[C@H]1OC(O)[C@H](O)[C@H]1O (single isomer, unassigned) [5-O-Xylose monoester (α, β isomers) C14] |  | 0.015 mmol/L | 36.0 mN m^−1 |  | 
4 | CCCCCCCCO[C@@H]1O[C@H](CO)[C@@H](O)[C@H](O)[C@H]1O [β-D-Glucoside C8, n-octyl-β-D-glucoside] | 77.8 °C |  |  |  | CMC ([2]; ref 44): 25.0 mmol/L; γCMC ([2]; ref 44): 30.1 mN m^−1
5 | CCCCCCCCCCCCO[C@H]1O[C@H](CO)[C@@H](O)[C@H](O)[C@H]1O [α-D-Glucoside C12] |  | 0.042 mmol/L | 41.2 mN m^−1 |  | 
6 | CCCCCCCCCO[C@@H]1O[C@H](CO)[C@@H](O[C@H]2O[C@H](CO)[C@@H](O)[C@H](O)[C@H]2O)[C@H](O)[C@H]1O [β-D-Maltoside C9] |  |  |  | 6.50 mmol/L | 
7 | CCCCCCCCCCCCCCCC(=O)OC[C@H]1OC(O)[C@H](O)[C@H]1O (single isomer, unassigned) [5-O-Xylose monoester (α, β isomers) C16] |  | 0.022 mmol/L | 41.0 mN m^−1 |  | 
8 | CCCCCCCCO[C@@H]1O[C@H](CO)[C@@H](O[C@H]2O[C@H](CO)[C@@H](O)[C@H](O)[C@H]2O)[C@H](O)[C@H]1O [β-D-Maltoside C8] |  |  |  | 23.2 mmol/L | 
9 | CCCCCCCCCCOCCOCCOCCOCCO [C10E4] |  |  |  |  | PIT (Phase Inversion Temperature) of the reference system [4]: 23.9 °C; PACN1 [5]: 8.2

Second part, led by results:

Row | dPIT/dx [1] | Structure (SMILES) | CMC [2, 6] | γCMC [2, 6] | CMC ([2]; ref 34) | also measured
10 | 27.0 °C | CCCCCCCCCCCCO[C@@H]1O[C@H](CO)[C@@H](O)[C@H](O)[C@H]1O [β-D-Glucoside C12] | 0.13 mmol/L | 33.1 mN m^−1 |  | CMC ([2]; ref 44): 0.19 mmol/L; γCMC ([2]; ref 44): 39.4 mN m^−1
11 | 74.3 °C | CCCCCCCCCCCCCCCCO[C@@H]1O[C@H](CO)[C@@H](O[C@H]2O[C@H](CO)[C@@H](O)[C@H](O)[C@H]2O)[C@H](O)[C@H]1O [β-D-Maltoside C16] |  |  | 0.00145 mmol/L | 
12 | 112.2 °C | CCCCCCCCCCCCO[C@@H]1O[C@H](CO)[C@@H](O[C@H]2O[C@H](CO)[C@@H](O)[C@H](O)[C@H]2O)[C@H](O)[C@H]1O [β-D-Maltoside C12, n-dodecyl-β-D-maltoside] | 0.13 mmol/L | 33.1 mN m^−1 | 0.19 mmol/L | Diffusion coefficient of micelles [3]: 7 × 10^−11 m^2 s^−1; CMC ([2]; ref 45): 0.15 mmol/L; γCMC ([2]; ref 45): 35.3 mN m^−1; Γeq (equilibrated surface excess) ([2]; ref 60): 3.32 × 10^−6 mol m^−2
13 | 123.0 °C | CCCCCCCCCCO[C@@H]1O[C@H](CO)[C@@H](O[C@H]2O[C@H](CO)[C@@H](O)[C@H](O)[C@H]2O)[C@H](O)[C@H]1O [β-D-Maltoside C10] |  |  | 2.19 mmol/L | CMC ([2]; ref 45): 1.95 mmol/L; γCMC ([2]; ref 45): 36.7 mN m^−1
14 | 80.7 °C | CCCCCCCCCCCCCCO[C@@H]1O[C@H](CO)[C@@H](O[C@H]2O[C@H](CO)[C@@H](O)[C@H](O)[C@H]2O)[C@H](O)[C@H]1O [β-D-Maltoside C14] |  |  | 0.0167 mmol/L | 
